Source: publication PMC10184136 (RSC Advances, 2023)
Entries after “also recorded” stand apart in the source; their conditions may differ.

Assays:
[1] = target: calf intestinal alkaline phosphatase (CIALP) (Bos taurus, UniProt P19111); experiment: Alkaline phosphatase inhibition assay; assay type: biochemical
[2] = test system: red blood cell membrane (bovine erythrocytes); experiment: Hemolytic activity; assay type: cell-based; conditions: bovine erythrocyte (RBC) suspension, pH 7.4
Outline: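 Bovine blood was collected in EDTA, diluted with 0.9% NaCl and centrifuged at 1000×g for 10 min. Erythrocytes were suspended in phosphate saline buffer, pH 7.4. 20 μl of a 10 mg ml−1 compound solution was added to 180 μl RBC suspension and incubated 30 min at room temperature. PBS was the negative control and Triton X-100 the positive control. % hemolysis was calculated by formula; mean ± SEM.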

alkaline phosphatase = alkaline phosphatase (Bos taurus, UniProt P19111); experiment: Kinetic analysis; assay type: biochemical, calf; conditions: for K m / V max: substrate p-NPP
alkaline phosphatase, sequence (P19111 20-506 limits assumed): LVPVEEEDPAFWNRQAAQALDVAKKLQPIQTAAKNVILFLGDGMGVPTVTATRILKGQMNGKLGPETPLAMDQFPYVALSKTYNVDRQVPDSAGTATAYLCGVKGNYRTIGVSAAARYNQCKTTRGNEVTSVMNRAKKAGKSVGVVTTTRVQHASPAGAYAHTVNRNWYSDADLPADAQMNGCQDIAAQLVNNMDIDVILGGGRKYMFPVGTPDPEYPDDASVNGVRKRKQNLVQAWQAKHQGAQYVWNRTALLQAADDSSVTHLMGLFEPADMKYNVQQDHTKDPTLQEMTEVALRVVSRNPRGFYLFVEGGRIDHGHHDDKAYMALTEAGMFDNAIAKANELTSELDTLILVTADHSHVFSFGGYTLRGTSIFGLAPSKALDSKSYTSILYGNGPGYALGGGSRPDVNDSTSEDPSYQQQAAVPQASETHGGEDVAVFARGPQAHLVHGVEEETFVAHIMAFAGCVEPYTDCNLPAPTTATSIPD
Outline: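 Run under the same pre-incubation and conditions as the CIALP p-NPP assay. p-NPP was used at 10, 5, 2.5, 1.25, 0.625 and 0.3125 mM with inhibitor at 0, 0.106, 0.211 and 0.422 μM. Initial velocities came from the linear absorbance phase, read at 1-min intervals up to 10 min. Inhibition type was taken from Lineweaver–Burk plots (1/V vs 1/[S]). Ki came from a secondary plot of slope vs inhibitor concentration, with linear least-squares fits.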

calf intestinal alkaline phosphatase (CIALP), sequence (P19111 20-506 limits assumed): as above

SMILES	IC50 [1] [µM]	hemolysis at 30 min, 1 mg/mL [2] [%]	other results
Cc1cnc(NC(=O)CCSc2nnc(-c3ccccc3)o2)s1 [8e, N-(5-Methyl-1,3-thiazol-2-yl)-3-[(5-phenyl-1,3,4-oxadiazol-2-yl)sulfanyl]propanamide]	6.32 ± 0.551	6.84 ± 0.03	–
Nc1ccc(-c2nnc(SCCC(=O)Nc3nccs3)o2)cc1 [8c, 3-{[5-(4-Aminophenyl)-1,3,4-oxadiazol-2-yl]sulfanyl}-N-(1,3-thiazol-2-yl)propanamide]	8.73 ± 0.664	7.58 ± 0.01	–
O=C(CCSc1nnc(-c2ccc(O)cc2)o1)Nc1nccs1 [8b, 3-{[5-(4-Hydroxyphenyl)-1,3,4-oxadiazol-2-yl]sulfanyl}-N-(1,3-thiazol-2-yl)propanamide]	5.99 ± 0.417	5.68 ± 0.04	–
Cc1cnc(NC(=O)CCSc2nnc(-c3ccc(O)cc3)o2)s1 [8f, 3-{[5-(4-Hydroxyphenyl)-1,3,4-oxadiazol-2-yl]sulfanyl}-N-(5-methyl-1,3-thiazol-2-yl)propanamide]	2.16 ± 0.118	7.47 ± 0.05	–
Cc1ccc(-c2nnc(SCCC(=O)Nc3nccs3)o2)cc1 [8d, 3-{[5-(4-Methylphenyl)-1,3,4-oxadiazol-2-yl]sulfanyl}-N-(1,3-thiazol-2-yl)propanamide]	1.88 ± 0.071	8.32 ± 0.03	–
CC(C)(C)CC(C)(C)c1ccc(OCCO)cc1 [Triton X, reference compound]	–	89 ± 0.01	–
Cc1cnc(NC(=O)CCSc2nnc(-c3cccc([N+](=O)[O-])c3)o2)s1 [8h, N-(5-Methyl-1,3-thiazol-2-yl)-3-{[5-(3-nitrophenyl)-1,3,4-oxadiazol-2-yl]sulfanyl}propanamide]	3.75 ± 0.981	8.63 ± 0.02	–
Cc1cnc(NC(=O)CCSc2nnc(-c3ccc(N)cc3)o2)s1 [8g, 3-{[5-(4-Aminophenyl)-1,3,4-oxadiazol-2-yl]sulfanyl}-N-(5-methyl-1,3-thiazol-2-yl)propanamide]	0.211 ± 0.019	8.82 ± 0.02	Ki (alkaline phosphatase): 0.42 µM; K m (alkaline phosphatase; 8g 0.106 μM): 360 µM; V max (alkaline phosphatase; 8g 0.106 μM): 0.003004 ΔA min^−1; K m (alkaline phosphatase; 8g 0.211 μM): 360 µM; V max (alkaline phosphatase; 8g 0.211 μM): 0.002406 ΔA min^−1; K m (alkaline phosphatase; 8g 0.422 μM): 360 µM; V max (alkaline phosphatase; 8g 0.422 μM): 0.001826 ΔA min^−1; Inhibition type (alkaline phosphatase; Lineweaver–Burk plots): non-competitively; also recorded: Non-competitive
O=C(CCSc1nnc(-c2ccccc2)o1)Nc1nccs1 [8a, 3-[(5-Phenyl-1,3,4-oxadiazol-2-yl)sulfanyl]-N-(1,3-thiazol-2-yl)propanamide]	3.98 ± 0.356	7.79 ± 0.02	–
